# Results of several laboratories.
# Each line is one published result; the experiments were not run side by side.
# Target: Mitogen-activated protein kinase kinase kinase 15 (MAP3K15, Homo sapiens, UniProt Q6ZN16)
# One construct used (Q6ZN16 1-1313): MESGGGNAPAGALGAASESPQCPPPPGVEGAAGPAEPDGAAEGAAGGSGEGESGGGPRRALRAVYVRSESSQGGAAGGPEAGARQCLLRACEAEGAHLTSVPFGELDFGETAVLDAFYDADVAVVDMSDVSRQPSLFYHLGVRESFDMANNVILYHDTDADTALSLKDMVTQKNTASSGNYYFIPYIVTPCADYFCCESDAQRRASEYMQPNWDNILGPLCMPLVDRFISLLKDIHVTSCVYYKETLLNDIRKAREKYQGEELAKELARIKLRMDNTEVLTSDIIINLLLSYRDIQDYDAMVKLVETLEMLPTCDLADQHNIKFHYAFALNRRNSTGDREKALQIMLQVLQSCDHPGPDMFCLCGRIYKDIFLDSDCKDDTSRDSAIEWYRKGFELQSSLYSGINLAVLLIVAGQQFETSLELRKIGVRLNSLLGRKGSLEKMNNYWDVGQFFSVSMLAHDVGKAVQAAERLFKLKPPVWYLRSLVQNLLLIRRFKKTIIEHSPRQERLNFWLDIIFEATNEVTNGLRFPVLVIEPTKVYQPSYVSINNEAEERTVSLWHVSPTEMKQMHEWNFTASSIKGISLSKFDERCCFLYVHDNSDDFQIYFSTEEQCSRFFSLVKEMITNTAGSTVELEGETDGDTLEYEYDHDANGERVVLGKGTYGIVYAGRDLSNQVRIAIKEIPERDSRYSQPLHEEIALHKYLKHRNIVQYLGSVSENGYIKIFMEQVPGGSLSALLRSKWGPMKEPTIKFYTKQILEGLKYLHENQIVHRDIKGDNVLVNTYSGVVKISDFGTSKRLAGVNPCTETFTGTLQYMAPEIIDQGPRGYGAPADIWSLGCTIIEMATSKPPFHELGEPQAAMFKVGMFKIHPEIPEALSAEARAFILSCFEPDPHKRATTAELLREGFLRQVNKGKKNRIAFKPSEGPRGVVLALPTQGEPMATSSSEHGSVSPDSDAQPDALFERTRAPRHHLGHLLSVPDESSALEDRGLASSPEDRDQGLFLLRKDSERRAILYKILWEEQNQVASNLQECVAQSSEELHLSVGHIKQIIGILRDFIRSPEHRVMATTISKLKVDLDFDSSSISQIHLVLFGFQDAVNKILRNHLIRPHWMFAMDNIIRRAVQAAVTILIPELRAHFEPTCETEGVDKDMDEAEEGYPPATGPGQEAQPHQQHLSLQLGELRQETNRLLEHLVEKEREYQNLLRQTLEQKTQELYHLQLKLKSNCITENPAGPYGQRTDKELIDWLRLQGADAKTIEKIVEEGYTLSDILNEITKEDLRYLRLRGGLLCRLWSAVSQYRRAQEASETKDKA
SMILES,read-out,method,tested at,remaining binding [%]
Nc1cnc(N2CCc3cc(S(=O)(=O)Nc4c(F)cc(Cl)cc4F)cc(N4CCCC4=O)c32)nc1,cell-free assay,competition with immobilised ligand,1 µM,100
C[C@@H]1CCN(c2nccc(-c3cnn4ncccc34)n2)C1,binding,,1 µM,100
C[C@@H](c1ccc(-n2cnc3c(N)ncnc32)cc1)N1CCc2nn(C)c(Cc3ccccc3)c2C1=O,binding,competition with immobilised ligand,0.1 µM,60
CN(C)c1nccc(-c2cnc3ncccn23)n1,binding,,1 µM,100
O=C(NCCCN1CCOCC1)c1ccc(Nc2ncc(Cl)c(-c3ccc(Cl)s3)n2)cc1,binding,competition with immobilised ligand,1 µM,68
CCCCN(CCCC)C(=O)CN1C[C@@H](c2cc(OC)c3c(c2)OCO3)[C@H](C(=O)O)[C@H]1CC(C)(C)CCC,cell-free assay,competition with immobilised ligand,1 µM,99
COc1cnc(Nc2cccc(S(N)(=O)=O)c2)nc1N1CCN(c2ccccc2)CC1,binding,competition with immobilised ligand,1 µM,78
CN(CCCC(F)(F)F)c1nccc(-c2cnn3ncccc23)n1,binding,,1 µM,100
Cn1cc(Cl)c2c(Oc3c(F)cc(Nc4cc(Cl)nc(N)n4)cc3F)ccnc21,cell-free assay,competition with immobilised ligand,0.1 µM,84
O=C(NCC1CCOCC1)c1n[nH]cc1NC(=O)c1c(F)cccc1F,binding,competition with immobilised ligand,1 µM,72
c1cncc(-c2cccc(Nc3nccc(NC4CCCCC4)n3)c2)c1,binding,competition with immobilised ligand,10 µM,77
CCN1CCN(Cc2ccc(C(=O)Nc3ccc(C)c(Oc4ccc5c(c4)CC(=O)N5)c3)cc2C(F)(F)F)CC1,binding,competition with immobilised ligand,1 µM,100
CN(C)c1nccc(-c2cnn3ncccc23)n1,binding,,1 µM,91
CC1=C(C#N)C(c2ccc3c(c2)c(NC(=O)c2ccccc2C)nn3C)C(C#N)=C(C)N1,cell-free assay,competition with immobilised ligand,1 µM,96
N[C@@H]1CCN(c2nccc(-c3cnn4ncccc34)n2)C1,binding,,1 µM,92
O=C(NCCCN1CCOCC1)c1ccc(Nc2nccc(-c3cc4ccccc4s3)n2)cc1,binding,competition with immobilised ligand,1 µM,56
Cc1nccc(COC(=O)N2C[C@@H]3[C@@H](CNC(=O)c4ccc5[nH]nnc5c4)[C@@H]3C2)n1,cell-free assay,competition with immobilised ligand,1 µM,95
F[C@@H]1CCN(c2nccc(-c3cnn4ncccc34)n2)C1,binding,,1 µM,100
COc1ccc2c(c1)O[C@@H](c1ccc(OC)c(OC)c1)C[C@H]2NC(=O)C1(c2ccc3c(c2)OC(F)(F)O3)CC1,cell-free assay,competition with immobilised ligand,1 µM,88
O=C(c1ccc(Nc2ncc(Cl)c(-c3cc4ccccc4s3)n2)cc1)N1CCC(N2CCCC2)CC1,binding,competition with immobilised ligand,1 µM,55
